Test results taken from ChEMBL document CHEMBL2429718, “MT-Stabilizer, Dictyostatin, Exhibits Prolonged Brain Retention and Activity: Potential Therapeutic Implications” (ACS Med Chem Lett, 2013).
Calls of active or inactive are those of the source. The rule behind the calls is not given here.

Assays:
HEK293 [1] = assay: Stabilization of microtubule in HEK293 cells assessed as increase in acetylated alpha-tubulin after 4 hrs by ELISA; assay type: cell-based; conditions: Homo sapiens
In short: (§1)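 In HEK293 cells, microtubule stabilization was read as compound-induced elevation of acetylated α-tubulin. Compounds were tested across a concentration series that included 1, 10 and 100 nM, with n = 4 per condition. Values are given as mean ± SEM.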

[2] = AUC (0.25 to 4 hrs) in CD1 mouse plasma at 5 mg/kg, ip administered as single dose at 4 hrs; assay type: ADME, organism-based; set-up: time 0.25-4 hr, dose 5 mg/kg, route intraperitoneal
In short: (§2)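 CD1 mice received one i.p. dose of 5 mg/kg. Blood and brain were taken from groups of animals at several times after dosing, with n = 3 mice per time point, and compound levels were measured in plasma and brain. Exposure was expressed as AUC over 0.25–4 h. Concentrations at 4 h and 16 h are given as mean ± SD.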

[3] = AUC (0.25 to 4 hrs) in CD1 mouse brain at 5 mg/kg, ip administered as single dose at 4 hrs; assay type: ADME, organism-based; set-up: time upper 4 hr, time lower 0.25 hr, dose 5 mg/kg, route intraperitoneal; in short: as §2
Plasma [4] = assay: (§3) Plasma concentration in CD1 mouse at 5 mg/kg, ip administered as single dose at 16 hrs; assay type: ADME, organism-based; set-up: dose 5 mg/kg, route intraperitoneal; conditions: mouse, in vivo, 16 h, BLD = below limit of detection; in short: as §2
HEK293 [5] = assay: Stabilization of microtubule in HEK293 cells assessed as increase in acetylated alpha-tubulin at 100 nM after 4 hrs by ELISA; assay type: cell-based; conditions: Homo sapiens; in short: as §1
[6] = Drug uptake in CD1 mouse brain at 5 mg/kg, ip administered as single dose at 16 hrs; assay type: ADME, organism-based; set-up: dose 5 mg/kg, route intraperitoneal; conditions: read-out: Drug uptake; in short: as §2
[7] = Plasma concentration in CD1 mouse at 5 mg/kg, ip administered as single dose at 4 hrs; assay type: ADME, organism-based; set-up: dose 5 mg/kg, route intraperitoneal; in short: as §2
[8] = Drug uptake in CD1 mouse brain at 5 mg/kg, ip administered as single dose at 4 hrs; assay type: ADME, organism-based; set-up: dose 5 mg/kg, route intraperitoneal; conditions: read-out: Drug uptake; in short: as §2
[9] = Fraction unbound in CD1 mouse brain at 5 mg/kg, ip administered as single dose; assay type: ADME, organism-based; set-up: dose 5 mg/kg, route intraperitoneal; conditions: in vivo
[10] = as §3; assay type: ADME, organism-based; set-up: dose 5 mg/kg, route intraperitoneal; conditions: CD1, mouse, plasma; in short: as §2
Brain = assay: Stabilization of microtubule brain in CD1 mouse assessed as increase in acetylated alpha-tubulin at 5 mg/kg, ip administered as single dose measured after 7 days relative to vehicle-treated control; assay type: functional, organism-based; set-up: dose 5 mg/kg
In short: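 Wild-type mice received one i.p. dose of 5 mg/kg, with DMSO as vehicle control, and 3 mice per treatment. Brains were collected 7 days later and the acetylated α-tubulin to α-tubulin ratio was measured. The mean ratio of treated mice was normalized to that of vehicle-treated mice.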

HEK293 [11] = assay: Stabilization of microtubule in HEK293 cells assessed as increase in acetylated alpha-tubulin at 1to 10 nM after 4 hrs by ELISA; assay type: cell-based; conditions: Homo sapiens; in short: as §1
[12] = AUC (0.5 to 16 hrs) in CD1 mouse brain at 5 mg/kg, ip administered as single dose at 4 hrs; assay type: ADME, organism-based; set-up: time 0.5-16 hr, dose 5 mg/kg, route intraperitoneal
Plasma [13] = assay: Fraction unbound in CD1 mouse plasma at 5 mg/kg, ip dministered as single dose; assay type: ADME, organism-based; set-up: dose 5 mg/kg, route intraperitoneal; conditions: in vivo

With C=C/C=C\[C@H](C)[C@H](OC(N)=O)[C@@H](C)[C@H](O)[C@@H](C)C/C(C)=C\[C@H](C)[C@@H](O)[C@@H](C)/C=C\[C@@H](O)C[C@@H]1OC(=O)[C@H](C)[C@@H](O)[C@H]1C [DISERMOLIDE] as the molecule, how does the Activity (HEK293 [1]) read?
The Activity was “Dose-dependent effect”.

What about the AUC(0-t) at 4 h [2] of the same molecule?
Its AUC(0-t) at 4 h is 0.439 µM·h.

What about the AUC(0-t) at 4 h [3] of the same molecule?
Its AUC(0-t) at 4 h is 0.112 µM·h.

With C/C1=C/C[C@@H](/C(C)=C/c2csc(C)n2)OC(=O)C[C@H](O)C(C)(C)C(=O)[C@H](C)[C@@H](O)[C@@H](C)CCC1 [EPOTHILONE D] as the molecule, how does the Cp (Plasma [4]) read?
Its Cp is “BLD”.

And the Activity (HEK293 [5])?
Its Activity is “Active”.

What about the concentration at 16 h [6] of the same molecule?
The concentration at 16 h was 111 nM.

What about the concentration at 4 h [7] of the same molecule?
The concentration at 4 h was 19 nM.

And the Activity (HEK293 [1])?
The Activity was “Dose-dependent effect”.

What about the concentration at 4 h [8] of the same molecule?
The concentration at 4 h was 161 nM.

With C=C/C=C\[C@H](C)[C@@H]1OC(=O)/C=C\C=C\[C@@H](C)[C@@H](O)C[C@H](O)/C=C\[C@H](C)[C@H](O)[C@@H](C)C[C@@H](C)CC[C@@H](O)[C@@H]1C [DICTYOSTATIN] as the molecule, how does the Fu [9] read?
The Fu was 0.5%.

What about the concentration at 16 h [10] of the same molecule?
The concentration at 16 h was 77 nM.

What about the Activity (Brain) of the same molecule?
Its Activity is “Active”.

And the Activity (HEK293 [11])?
Its Activity is “Active”.

What about the concentration at 16 h [6] of the same molecule?
The concentration at 16 h was 383 nM.

What about the concentration at 4 h [7] of the same molecule?
The concentration at 4 h was 83 nM.

What about the Activity (HEK293 [1]) of the same molecule?
Its Activity is “Dose-dependent effect”.

What about the AUC(0-t) [12] of the same molecule?
The AUC(0-t) was 6.25 µM·h.

And the Fu (Plasma [13])?
Its Fu is 0.9%.

And the concentration at 4 h [8]?
Its concentration at 4 h is 412 nM.

And the AUC(0-t) at 4 h [2]?
Its AUC(0-t) at 4 h is 5.54 µM·h.
